Screening data as filed in PubChem BioAssay.
Sampled rows, rich in hits. Any-hit rate of the full collection: about 2.6%.
NadD inh – NadD (S. aureus) enzyme inhibition; purified NadD enzyme, colorimetric absorbance read-out; AID 602399; hit rate 0.78% among 360,000; inhibition, % at 20 µM; in the data active = inhibition above about 26%
STEP block – blocks human striatal-enriched tyrosine phosphatase; recombinant STEP, OMFP fluorogenic substrate, fluorescence; inhibition, % at 20 µM; hit rate 0.25% among 360,000; AID 588621;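 active = inhibition at 20 µM, scaled per plate between control wells, above about 37%, limit read from the data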
Target sequence (P54829 whole entry, looked up): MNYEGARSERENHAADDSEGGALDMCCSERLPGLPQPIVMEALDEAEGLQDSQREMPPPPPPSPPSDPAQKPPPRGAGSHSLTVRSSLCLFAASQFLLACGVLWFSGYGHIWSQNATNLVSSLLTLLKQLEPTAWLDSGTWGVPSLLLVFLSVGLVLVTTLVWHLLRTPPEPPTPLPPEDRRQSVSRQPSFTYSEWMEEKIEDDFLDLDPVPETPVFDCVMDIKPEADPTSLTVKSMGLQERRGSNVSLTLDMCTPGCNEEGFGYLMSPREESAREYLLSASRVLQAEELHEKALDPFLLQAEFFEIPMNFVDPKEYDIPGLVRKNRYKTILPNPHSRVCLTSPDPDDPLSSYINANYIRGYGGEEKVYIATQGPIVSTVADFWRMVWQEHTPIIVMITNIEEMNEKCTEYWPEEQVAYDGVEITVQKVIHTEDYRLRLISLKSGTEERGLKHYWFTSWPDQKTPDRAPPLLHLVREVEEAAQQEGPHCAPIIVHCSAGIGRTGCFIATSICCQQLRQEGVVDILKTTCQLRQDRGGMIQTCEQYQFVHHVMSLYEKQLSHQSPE
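medium = Bis-Tris buffer pH 6.0, 2.5 mM DTT, 0.005% Tween 20 | test system = STEP (striatal-enriched tyrosine phosphatase) enzyme, cell-free | measure = normalized % inhibition | compound dosing = 20 µM, 1% DMSO | also added = 25 µM OMFP | schedule = reaction 20 min, ambient temperature | measured by = fluorescence read at 480 nm ex / 540 nm em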
rCAG RNA binder – binds r(CAG) RNA repeats; r(CAG) RNA repeat, TO-PRO-1 dye displacement fluorescence; inhibition, % at 3 µM; hit rate 1.3% among 370,000;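 active = inhibition above the plate cutoff, the mean of all test compounds on that plate plus 3 SD, cut at about 35% in these data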;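 note: higher means more dye released from RNA so lower well fluorescence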
Scp1 inh – Scp-1 (human) phosphatase inhibition | Recombinant Scp1, phosphopeptide, malachite green phosphate absorbance | inhibition, % at 20 µM | Q9GZU7 | hit rate 0.88% among 340,000;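 active = inhibition above about 50% at 20 µM, limit read from the data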
Target sequence (Q9GZU7 76-261 limits assumed): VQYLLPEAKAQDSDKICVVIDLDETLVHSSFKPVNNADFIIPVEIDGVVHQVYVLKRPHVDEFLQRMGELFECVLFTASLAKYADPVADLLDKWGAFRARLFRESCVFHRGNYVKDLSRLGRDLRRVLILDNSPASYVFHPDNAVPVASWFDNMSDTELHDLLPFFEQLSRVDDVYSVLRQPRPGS
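System: truncated SCP-1 phosphatase (76-261aa); medium: Tris acetate buffer pH 5.5 with MgCl2 and Tween-20; incubation: 45 min room-temperature reaction, 5 min colour, 30 min stabiliser; compound: single 20 µM dose, 1% DMSO; reagent: Phosphorylated 17-residue peptide substrate; read-out: % inhibition at 20 µM; technique: colorimetric free-phosphate detection, absorbance 630 nm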
LMPTP inh – blocks human LMPTP phosphatase | P24666 | recombinant LMPTP-A, OMFP fluorogenic substrate, fluorescence intensity | inhibition, % at 20 µM | hit rate 0.22% among 360,000 | AID 651560;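 active = compounds that cut the enzyme signal by at least half of the control window in the single-dose screen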
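Assay system: LMPTP-A enzyme. Input: 0.625 nM LMPTP-A final. Probe or stimulus: 400 µM OMFP. Compound dosing: single 20 µM dose. Schedule: 50 min dark incubation at room temperature. Detection: fluorescence intensity of OMFP turnover product. Read-out: percent inhibition versus substrate-only and uninhibited controls. Benchmarks: no-enzyme low control, uninhibited high control.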
Scp1 confirm – confirmation of human Scp-1 phosphatase inhibitors. AID 540281. recombinant SCP-1 catalytic domain, phosphate release, malachite green absorbance. shares compounds with Scp1 inh. hit rate 61% among 2,500. inhibition, % at 20 µM
MG interference – colorimetric interference in Scp-1 counter-screen; AID 540313; Colorimetric interference counterscreen, malachite green absorbance 630 nm; 2,500 tested, under 10 active; apparent inhibition (interference), % at 20 µM; shares compounds with Scp1 inh;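 note: compounds added after enzyme reaction finished so only phosphate colour detection is probed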
Scp-1 Tm shift – validation of human Scp-1 inhibitors by thermal shift binding | shares compounds with Scp1 inh | AID 540329 | hit rate 25% among 1,500 | thermal shift relative to vanadate control, % at 40 µM | Recombinant SCP1, Sypro Orange thermal shift Tm;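 active = substances whose mean melting-temperature shift, as a percentage of the reference inhibitor's shift, reaches about 5.3%, limit read from the data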
Of the large screens only hits and unclear results are named; the others gave an inactive call (follow-up assays come after a bar, where shown).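 Rule for the calls, unless noted: active = inhibition of at least 30% at 20 µM; inactive = the rest.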

C/C(C=Nn1c(-c2ccc(F)cc2)n[nH]c1=S)=C/c1ccco1	none (no result: NadD inh, STEP block, Scp1 inh, LMPTP inh)
Cc1ccc(NC(=O)CN(C)C(=O)c2ccc(S(=O)(=O)N(C)c3ccccc3)cc2)cc1	Scp1 inh 54.2 | Scp1 confirm inactive | MG interference inactive
CO/N=C(\C(=O)N[C@@H]1C(=O)N2C(C(=O)O)=C(COC(N)=O)CS[C@H]12)c1ccco1	Scp1 inh 70 | Scp1 confirm 67 | MG interference inactive | Scp-1 Tm shift 8.0
CCS(=O)(=O)c1nn2c(N)c(/C=C3/C=CC(=O)C(OC)=C3)c(=O)nc2s1	none
Cc1noc(C)c1S(=O)(=O)Nc1ccc2c(c1)C(=O)N([C@H](C)CO)C[C@H](C)[C@@H](CN(C)C(=O)NC1CCCCC1)O2	Scp1 inh 56 | Scp1 confirm inactive | MG interference inactive
COc1ccc(C(=O)OCCCN(C)C2CN(Cc3cn(Cc4ccccc4F)nn3)S(=O)(=O)C2)cc1OC (stereo not drawn)	none (no result: NadD inh, STEP block, Scp1 inh, LMPTP inh)
O=C(O)c1cc(NS(=O)(=O)c2ccc3ccccc3c2)ccc1O	none
O=C(Nc1nnc(SCc2c(Cl)cccc2Cl)s1)C1CC(=O)N(c2ccc3c(c2)OCCO3)C1 (stereo not drawn)	Scp1 inh 67 | Scp1 confirm 66 | MG interference inactive | Scp-1 Tm shift inactive
C[N+]1(CCCCCCC(=O)/C=N/O)CCCCCC1	Scp1 inh 96 | Scp1 confirm inactive | MG interference inactive
C=CCOc1ccc(Br)cc1/C=C1/SC(=Nc2ccc(C(=O)O)cc2)NC1=O	STEP block 65, Scp1 inh 86, LMPTP inh 81 | Scp1 confirm 75 | MG interference inactive | Scp-1 Tm shift inactive
O=C(CCN1C(=O)/C(=C/c2ccc3c(c2)OCO3)SC1=S)Nc1ccc(C(=O)O)cc1	Scp1 inh 84.3, LMPTP inh 92.2 | Scp1 confirm 70.8 | MG interference inactive | Scp-1 Tm shift 8.7
CCCC(=O)N1CCC[C@]2(CC[C@H](CCC(C)=O)O2)C1	none (no result: NadD inh, STEP block, Scp1 inh, LMPTP inh)
O=C(CCS(=O)(=O)c1ccc(Br)cc1)NCc1ccco1	Scp1 inh 75 | Scp1 confirm 67 | MG interference inactive | Scp-1 Tm shift inactive
COc1cc2c(cc1NC(=O)CSc1nnc(-c3cccnc3)n1-c1ccc(Br)cc1)oc1ccccc12	none (no result: NadD inh, STEP block, Scp1 inh, LMPTP inh)
Fc1ccc(Oc2ccnc(Cl)n2)c(Cl)c1	Scp1 inh 51 (no result: NadD inh, STEP block, LMPTP inh) | Scp1 confirm inactive | MG interference inactive
O=C(N/N=C/c1cn(-c2ccccc2)nc1-c1ccc2c(c1)OCCO2)c1ccncc1	Scp1 inh 75.2 | Scp1 confirm 57.2 | MG interference inactive | Scp-1 Tm shift inactive
COc1ccc(/C=C2\CN(Cc3ccccc3)C/C(=C\c3ccc(OC)cc3)C2=O)cc1	none
O=C(COC(=O)/C=C/c1ccco1)NCc1ccccc1Cl	none
O=C(COC(=O)c1cccc(Br)c1)NCc1ccco1	Scp1 inh 56 | Scp1 confirm 53 | MG interference inactive | Scp-1 Tm shift inactive
CCNc1nc(NCC)n2c(SCC(=O)Nc3ccc(F)cc3)nnc2n1	Scp1 inh 53.8 | Scp1 confirm 54.7 | MG interference inactive | Scp-1 Tm shift inactive
O=C(COC(=O)c1ccccc1)NCc1ccco1	Scp1 inh 104 | Scp1 confirm 63 | MG interference inactive | Scp-1 Tm shift inactive
O=C(OCC12CC3CC(CC(C3)C1)C2)c1ccc(NCc2cc(O)ccc2O)cc1	none
CCCn1c(=O)[nH]c(=O)c2c1nc(-c1ccccc1)n2CCN1CCOCC1	Scp1 inh 82 | Scp1 confirm 94 | MG interference inactive | Scp-1 Tm shift inactive
CCN(CC(=O)NCc1cccs1)C(=O)COc1ccc(C(C)=O)cc1	Scp1 inh 59 | Scp1 confirm inactive | MG interference inactive
CC1(C(=O)NS(=O)(=O)Cc2ccccc2)CCN1C(=O)C/C=C/c1ccccc1 (stereo not drawn)	none (no result: Scp1 inh)
CC1CC(C)CN(C(=O)COC(=O)/C=C/c2ccco2)C1 (stereo not drawn)	Scp1 inh 59 | Scp1 confirm 48 | MG interference inactive | Scp-1 Tm shift inactive
COc1cc(/C=C/C(=O)O)cc(S(=O)(=O)NNC(=O)c2cc(C)oc2C)c1OC	Scp1 inh 53 | Scp1 confirm 49 | MG interference inactive | Scp-1 Tm shift inactive
COc1ccc(/C=C/C(=O)OCC(=O)NCc2ccco2)cc1OC	Scp1 inh 52 | Scp1 confirm 59 | MG interference inactive | Scp-1 Tm shift inactive
O=S(=O)(NCc1cn(Cc2ccccc2)nn1)c1ccccc1Br	none (no result: NadD inh, STEP block, Scp1 inh, LMPTP inh)
Cc1cc2ccccn2c1C(=O)c1ccncc1	none
COc1ccc2cc3c(N)nn(C(=O)c4ccc(Cl)c([N+](=O)[O-])c4)c3nc2c1	STEP block 89, Scp1 inh 94, LMPTP inh 65 | Scp1 confirm 74 | MG interference inactive | Scp-1 Tm shift 8.2
C=C(C)C(=O)Nc1cccc(C2=NOC3(C2)C[C@@H](C(N)=O)N(C(=O)c2cc([N+](=O)[O-])cc([N+](=O)[O-])c2)C3)c1 (stereo partly drawn)	Scp1 inh 61.3 | Scp1 confirm 49.4 | MG interference inactive | Scp-1 Tm shift inactive
COc1ccc(NC(=O)N(C)C[C@H]2Oc3ccc(NC(=O)Nc4c(C)noc4C)cc3C(=O)N([C@H](C)CO)C[C@@H]2C)cc1	Scp1 inh 62 | Scp1 confirm inactive | MG interference inactive
COc1ccc(C(=O)CSc2nnc(-c3ccc(C(C)(C)C)cc3)n2C)cc1	none (no result: NadD inh, STEP block, Scp1 inh, LMPTP inh)
C=CCOc1c(Br)cc(/C=C2\SC(=Nc3ccccc3)NC2=O)cc1OC	none
CON=C(C(=O)NC1C(=O)N2C(C(=O)O)=C(CSc3nc(=O)c(=O)[nH]n3C)CSC12)c1csc(N)n1 (stereo not drawn)	Scp1 inh 65 | Scp1 confirm 52 | MG interference inactive | Scp-1 Tm shift inactive
N#Cc1ccc(/C=C2\CC3(OC(=O)c4cccc(F)c4)CCCN2C3)cc1 (stereo not drawn)	none (no result: NadD inh, STEP block, Scp1 inh, LMPTP inh)
CCSc1nnc(NC(=O)C2CC=CCC2C(=O)O)s1 (stereo not drawn)	Scp1 inh 86.7 | Scp1 confirm 52.5 | MG interference inactive | Scp-1 Tm shift inactive
Cc1c(CCC(=O)NCC(=O)O)c(=O)oc2cc3occ(-c4ccccc4)c3cc12	none
